Hits are enriched below; roughly 1.9% of the tested compounds scored in any of these assays.
697 NFkB inh: lowers PMA/ionomycin-induced NF-kB signal in 697 B cells; inhibition, % at 4 µM; 330,000 tested, 0.33% active; 697 B-cell NF-kB luciferase reporter, 16 h; in the data active = inhibition above about 35%
Jurkat NFkB inh: inhibitors of the PMA/ionomycin-induced NF-kB reporter in Jurkat cells; PMA/ionomycin-induced NF-kB luciferase reporter, luminescence; inhibition, % at 4 µM; AID 435003; 330,000 tested, 0.53% active; in the data active = inhibition above about 50%
TAG inh: inhibitors of triacylglycerol accumulation. inhibition, % at 12.5 µM. H9c2 cells, Nile Red lipid (TAG) fluorescence; cells loaded with 200 µM oleic acid. AID 651582. 230,000 tested, 0.66% active;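 active = pattern-corrected inhibition of lipid staining of at least 50% with the nuclear-stain viability signal not falling by more than 50%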;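 also: 0% = DMSO wells and 100% = triacsin C control wells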
aSyn UTR inh: MLPCN primary screen, SNCA 5' untranslated region | inhibition, % (tested at 7.5 µM) | AID 1813 | alpha-synuclein 5'UTR reporter, inhibitor activity | 300,000 tested, 0.82% active; in the data active = inhibition above about 60%;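 also: H4 neuroglioblastoma cells stably carrying SNCA 5'UTR luciferase fusion; 0% = DMSO wells and 100% = positive control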
APP 5UTR inh: APP translation inhibition | SH-SY5Y APP 5'UTR-luciferase reporter, luminescence | inhibition, % at 2 µM | 190,000 tested, 0.82% active | AID 1285;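 active = inhibition above a set limit, derived from the sample mean plus 3 SD, cut at about 45% in these data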
Lipid droplet: modulators of hepatic lipid droplet formation. inhibition, % at 6.5 µM. AML12 mouse hepatocytes, oleate lipid droplets, BODIPY imaging. 240,000 tested, 0.4% active. AID 1656;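 active = lipid droplet intensity inhibited by at least 50%, with more than 500 cells counted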
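Test system: AML12 hepatocytes (mouse); reagent: oleate loading, 100 µM; dosing: one dose, 6.5 µM compound; incubation: overnight exposure; signal: fluorescence imaging, 20x objective, two fields per well; read-out basis: % inhibition of corrected integrated BODIPY droplet signal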
697 NFkB conf: inhibitors of the PMA/ionomycin-induced NF-kB reporter in 697 B cells, retest. shares compounds with 697 NFkB inh. 697 B-cell NF-kB luciferase, 16 h. inhibition, % at 4 µM. 2,000 tested, 35% active. AID 449746; in the data active = inhibition mostly above about 28%, no sharp cut-off; inactive = mostly below about 22%
Numbers without * were called inactive.

Results for O=[N+]([O-])c1ccccc1NC(=S)N/N=C/c1ccc(O)c(O)c1 ?
697 NFkB inh: -323.5; Jurkat NFkB inh: -143.8; TAG inh: 13.6; aSyn UTR inh: -53.9; APP 5UTR inh: -150.2; Lipid droplet: 7.4; 697 NFkB conf: -179.5

How did CCOc1ccc(-c2cc(CCCC(=O)NCCCOC)no2)cc1 do in these assays?
697 NFkB inh: 53.2*; Jurkat NFkB inh: -2.2; aSyn UTR inh: 86.7*; APP 5UTR inh: 48.8*; 697 NFkB conf: 31.5*

What do the screens show for `O=C(CCNC(=O)C1CCN(S(=O)(=O)c2ccc(F)cc2)CC1)NCc1ccccc1`?
697 NFkB inh: 2.4; Jurkat NFkB inh: -2.8; aSyn UTR inh: 6.4; Lipid droplet: 2.0

How did COc1ccccc1/C=C1\SC(=S)N(CC(=O)Nc2nnc(C)s2)C1=O do in these assays?
697 NFkB inh: 71.6*; Jurkat NFkB inh: 0.8; aSyn UTR inh: 42.1; APP 5UTR inh: -7.2; Lipid droplet: -8.2; 697 NFkB conf: 2.9

What do the screens show for `CCN(CC(N)=O)S(=O)(=O)c1ccc(F)cc1`?
697 NFkB inh: 41.6*; Jurkat NFkB inh: -0.6; TAG inh: -6.9; aSyn UTR inh: 12.5; APP 5UTR inh: -0.6; Lipid droplet: -3.9; 697 NFkB conf: -7.1

What do the screens show for `CCc1ccc(/C=C2\SC(=S)N(CCCC(=O)Nc3ccccn3)C2=O)cc1`?
697 NFkB inh: 75.7*; Jurkat NFkB inh: 13.9; TAG inh: 16.0; aSyn UTR inh: 72.6*; APP 5UTR inh: 51.3*; 697 NFkB conf: 58.2*

How did COc1cc(-c2noc(C)c2/C=C/c2ccc(C(=O)O)cc2)cc(OC)c1OC do in these assays?
697 NFkB inh: 36.8*; Jurkat NFkB inh: -20.2; TAG inh: -16.6; aSyn UTR inh: 7.2; Lipid droplet: 1.4; 697 NFkB conf: 25.9

What do the screens show for `C[C@@H]1CCCCO[C@@H](CN(C)S(=O)(=O)c2ccccc2)[C@@H](C)CN([C@H](C)CO)C(=O)c2cc(N(C)C)ccc2O1`?
TAG inh: 4.3

How did COCCCNC(=O)c1cc2c(-c3ccc(Cl)cc3)nn(C)c2s1 do in these assays?
697 NFkB inh: 18.8; Jurkat NFkB inh: 5.7; TAG inh: 42.5; aSyn UTR inh: -71.6; APP 5UTR inh: 3.5

What do the screens show for `CCCCn1nnc(NC(=O)c2sc3cc(Cl)ccc3c2Cl)n1`?
697 NFkB inh: 14.1; Jurkat NFkB inh: 26.7; TAG inh: -9.7; aSyn UTR inh: -32.1; APP 5UTR inh: -3.6; Lipid droplet: 4.3

Results for COc1cccc(NC(=O)N2CCC(C(=O)Nc3ccc(C)cc3C)CC2)c1 ?
697 NFkB inh: 35.1*; Jurkat NFkB inh: 1.9; TAG inh: 30.0; aSyn UTR inh: 37.7; APP 5UTR inh: -17.6; 697 NFkB conf: 12.8

What do the screens show for `O=C(Nc1ccccc1F)C1CCN(C(=O)NCc2ccccc2)CC1`?
697 NFkB inh: 10.9; Jurkat NFkB inh: -13.1; aSyn UTR inh: 6.6; Lipid droplet: 0.3

What do the screens show for `O=C(/C=C/c1ccco1)Nc1sc2c(c1C(=O)O)CCC2`?
697 NFkB inh: 7.4; Jurkat NFkB inh: -16.3; aSyn UTR inh: -56.9; APP 5UTR inh: -13.8

How did CC(C)C[C@H](NC(=O)c1nc[nH]c1C(=O)N1CCN(C(=O)OC(C)(C)C)CC1)C(=O)OC(C)(C)C do in these assays?
697 NFkB inh: inactive; Jurkat NFkB inh: -16.1; TAG inh: -5.5; aSyn UTR inh: -8.9; APP 5UTR inh: 51.7*; Lipid droplet: 20.6; 697 NFkB conf: inactive

What do the screens show for `COc1cc(-c2nc3n(n2)C(c2ccc(F)cc2)C2=C(CCCC2=O)N3)cc(OC)c1OC` (stereo unspecified)?
697 NFkB inh: 37.1*; Jurkat NFkB inh: 15.6; aSyn UTR inh: -0.8; APP 5UTR inh: 4.4; 697 NFkB conf: 33.5*

Results for COC(=O)c1c(NC(=O)c2ccco2)sc2c1CCN(C(C)=O)C2 ?
697 NFkB inh: 38.3*; Jurkat NFkB inh: -6.6; aSyn UTR inh: -29.0; Lipid droplet: 1.2; 697 NFkB conf: 9.4

How did O=[N+]([O-])c1ccc(Nc2nc(N/N=C/c3cccc(F)c3)nc(N3CCCC3)n2)cc1 do in these assays?
697 NFkB inh: 31.9; Jurkat NFkB inh: -0.2; aSyn UTR inh: -27.6; APP 5UTR inh: 24.7; Lipid droplet: 30.3

What do the screens show for `COc1ccc(NC(=O)C2(C)CCN2Cc2csc3ccccc23)cc1OC` (stereo unspecified)?
TAG inh: -2.6

What do the screens show for `N#C/C(=C\c1ccc([N+](=O)[O-])cc1)c1ccccn1`?
697 NFkB inh: -63.4; Jurkat NFkB inh: -96.3; TAG inh: -3.5; aSyn UTR inh: -120.9; APP 5UTR inh: -25.1; Lipid droplet: 6.3

What do the screens show for `CCN(CC)C(=O)c1ccc(S(=O)(=O)Cc2ccc(C)cc2)c([N+](=O)[O-])c1`?
697 NFkB inh: 40.0*; Jurkat NFkB inh: 7.2; aSyn UTR inh: -31.6; Lipid droplet: 22.6; 697 NFkB conf: 39.1*

Results for O=C(O)c1ccc(N=Nc2c(O)[nH]c3cc(Cl)ccc23)cc1 ?
697 NFkB inh: -332.4; Jurkat NFkB inh: -91.4; TAG inh: -7.4; aSyn UTR inh: -294.4; Lipid droplet: 8.8; 697 NFkB conf: -313.6

What do the screens show for `CCOc1ccc(-c2nc(CSCC(=O)NCC3CCCO3)c(C)o2)cc1` (stereo unspecified)?
697 NFkB inh: 87.9*; Jurkat NFkB inh: 9.0; aSyn UTR inh: -0.7; Lipid droplet: 0.0; 697 NFkB conf: 19.5

How did CC1CCN(C(=O)CCCOc2cc(=O)n(C)c3ccccc23)CC1 do in these assays?
697 NFkB inh: 38.3*; Jurkat NFkB inh: 8.4; TAG inh: 0.3; aSyn UTR inh: 10.9; APP 5UTR inh: -14.2; Lipid droplet: -4.5; 697 NFkB conf: 37.5*

How did COc1ccc(C(=O)Nc2ccc(OC)c([N+](=O)[O-])c2)cc1Br do in these assays?
697 NFkB inh: 39.2*; Jurkat NFkB inh: 6.9; TAG inh: -0.1; aSyn UTR inh: 2.4; APP 5UTR inh: -1.0; Lipid droplet: -2.5; 697 NFkB conf: 34.8*

Results for COc1ccc(C(=O)N/N=C/c2cc(Br)ccc2O)cc1OC ?
697 NFkB inh: 37.0*; Jurkat NFkB inh: 33.1; TAG inh: 56.3*; aSyn UTR inh: 44.0; Lipid droplet: -42.3; 697 NFkB conf: 14.6

How did CCN=C1S/C(=C\c2ccc(N3CCOCC3)cc2C)C(=O)N1CC do in these assays?
697 NFkB inh: 2.4; Jurkat NFkB inh: 47.1; TAG inh: -6.5; aSyn UTR inh: 18.7; APP 5UTR inh: 16.0; Lipid droplet: -4.7

What do the screens show for `COc1ccc([C@H]2CC(=O)C=C(c3cc(C(F)(F)F)cc(C(F)(F)F)c3)C2)cc1`?
697 NFkB inh: 15.4; Jurkat NFkB inh: 3.8

Assay outcomes deposited in PubChem BioAssay by several laboratories.
